ChEMBL document CHEMBL4145448, “Broad activity of diphenyleneiodonium analogues against Mycobacterium tuberculosis, malaria parasites and bacterial pathogens” (Eur J Med Chem, 2018)

How the values were obtained:
[1] = Selectivity index, ratio of CC50 for human HepG2 cells in presence of 1% FBS to MIC for Escherichia coli N2381; type: toxicity; conditions: read-out: Selectivity Index
[2] = Selectivity index, ratio of CC50 for human HepG2 cells in presence of 1% FBS to MIC for Acinetobacter baumannii isolate 246-01-C; type: toxicity; conditions: read-out: Selectivity Index
[3] = Selectivity index, ratio of CC50 for human HepG2 cells in presence of 1% FBS to MIC for Klebsiella pneumoniae isolate 1; type: toxicity; conditions: read-out: Selectivity Index
[4] = Selectivity index, ratio of CC50 for human HepG2 cells in presence of 1% FBS to MIC for Escherichia coli N11281; type: toxicity; conditions: read-out: Selectivity Index
[5] = Selectivity index, ratio of CC50 for human HepG2 cells in presence of 1% FBS to MIC for Pseudomonas aeruginosa isolate 912; type: toxicity; conditions: read-out: Selectivity Index
Summary of the method: (§1)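 Selectivity index is CC50 (1% FBS) divided by MIC. […] They then got compound at 300 to 0.14 µM (3-fold steps) for 24 h at 37 °C, 5% CO2. Resazurin (10 µM, 2 h) was read at ex/em 560/590 in duplicate wells. For MIC, CLSI broth microdilution was run in CaMHB with ~10^6 cfu/mL inoculum and 0–128 µM compound.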

[6] = Selectivity index, ratio of CC50 for human HepG2 cells in presence of 1% FBS to MIC for Pseudomonas aeruginosa isolate M146201; type: toxicity; conditions: read-out: Selectivity Index; summary of the method: as §1
[7] = Selectivity index, ratio of CC50 for human HepG2 cells in presence of 1% FBS to MIC for Acinetobacter baumannii ATCC 17978; type: toxicity; conditions: read-out: Selectivity Index
Klebsiella pneumoniae [8] = assay: Antibacterial activity against Klebsiella pneumoniae isolate 224-11-C after 18 hrs by broth microdilution method; type: functional
Summary of the method: (§2)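 Broth microdilution per CLSI in cation-adjusted Mueller-Hinton broth. 100 µL inoculum (~10^6 cfu/mL in CaMHB) mixed with 100 µL CaMHB containing compound, 0 to 128 µM. Incubated 18 h at 37 °C. MIC taken as the lowest concentration with no visible growth. Polymyxin B served as positive control. Isolates were stored at -80 °C in tryptone soy broth with 20% glycerol.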

[9] = Selectivity index, ratio of CC50 for human HepG2 cells in presence of 1% FBS to MIC for vancomycin-resistant Enterococcus faecium ATCC 700221; type: toxicity; conditions: read-out: Selectivity Index; summary of the method: as §1
[10] = Selectivity index, ratio of CC50 for human HepG2 cells in presence of 1% FBS to MIC for Pseudomonas aeruginosa QLD PSA 1; type: toxicity; conditions: read-out: Selectivity Index; summary of the method: as §1
[11] = Selectivity index, ratio of CC50 for human HepG2 cells in presence of 1% FBS to MIC for Acinetobacter baumannii ATCC 19606; type: toxicity; conditions: read-out: Selectivity Index
[12] = Selectivity index, ratio of CC50 for human HepG2 cells in presence of 1% FBS to MIC for Escherichia coli N4149; type: toxicity; conditions: read-out: Selectivity Index
Acinetobacter baumannii [13] = assay: Antibacterial activity against Acinetobacter baumannii isolate 246-01-C after 18 hrs by broth microdilution method; type: functional; summary of the method: as §2
Escherichia coli = assay: Antibacterial activity against Escherichia coli N4149 after 18 hrs by broth microdilution method; type: functional; conditions: N4149, 18 h; summary of the method: as §2
Staphylococcus aureus [14] = assay: Antibacterial activity against vancomycin-intermediate Staphylococcus aureus ATCC 700698 after 18 hrs by broth microdilution method; type: functional; conditions: ATCC 700698, 18 h; summary of the method: as §2
Staphylococcus aureus [15] = assay: Antibacterial activity against vancomycin-resistant Staphylococcus aureus ATCC 700699 after 18 hrs by broth microdilution method; type: functional; conditions: ATCC 700699, 18 h; summary of the method: as §2
Staphylococcus aureus [16] = assay: Antibacterial activity against methicillin-resistant Staphylococcus aureus ATCC 43300 after 18 hrs by broth microdilution method; type: functional; conditions: ATCC 43300, 18 h; summary of the method: as §2
[17] = Selectivity index, ratio of CC50 for human HepG2 cells in presence of 1% FBS to MIC for Acinetobacter baumannii isolate 07AC-336; type: toxicity; conditions: read-out: Selectivity Index
[18] = Selectivity index, ratio of CC50 for human HepG2 cells in presence of 1% FBS to IC50 for CQ-sensitive GFP-fused Plasmodium falciparum D10; type: toxicity; conditions: read-out: Ratio IC50
Pseudomonas aeruginosa [19] = assay: Antibacterial activity against Pseudomonas aeruginosa isolate 19147nm after 18 hrs by broth microdilution method; type: functional; summary of the method: as §2
[20] = Selectivity index, ratio of CC50 for human HepG2 cells in presence of 1% FBS to MIC for Klebsiella pneumoniae isolate 248-33-D; type: toxicity; conditions: read-out: Selectivity Index
[21] = Selectivity index, ratio of CC50 for human HepG2 cells in presence of 1% FBS to MIC for Mycobacterium tuberculosis H37Rv ATCC 25618; type: toxicity; conditions: read-out: Selectivity Index
[22] = Selectivity index, ratio of CC50 for human HepG2 cells in presence of 1% FBS to MIC for vancomycin-intermediate Staphylococcus aureus ATCC 700698; type: toxicity; conditions: read-out: Selectivity Index; summary of the method: as §1
[23] = Selectivity index, ratio of CC50 for human HepG2 cells in presence of 1% FBS to MIC for Klebsiella pneumoniae isolate M320445; type: toxicity; conditions: read-out: Selectivity Index
Klebsiella pneumoniae [24] = assay: Antibacterial activity against Klebsiella pneumoniae isolate 1 after 18 hrs by broth microdilution method; type: functional; conditions: isolate 1, 18 h; summary of the method: as §2
[25] = Selectivity index, ratio of CC50 for human HepG2 cells in presence of 1% FBS to MIC for Klebsiella pneumoniae isolate 224-11-C; type: toxicity; conditions: read-out: Selectivity Index
Enterococcus faecium = assay: Antibacterial activity against vancomycin-resistant Enterococcus faecium ATCC 700221 after 18 hrs by broth microdilution method; type: functional; conditions: ATCC 700221, 18 h; summary of the method: as §2
Pseudomonas aeruginosa [26] = assay: Antibacterial activity against Pseudomonas aeruginosa isolate 18878B klon 1 after 18 hrs by broth microdilution method; type: functional; conditions: isolate 18878B klon 1, 18 h; summary of the method: as §2
[27] = Selectivity index, ratio of CC50 for human HepG2 cells in presence of 1% FBS to MIC for vancomycin-resistant Staphylococcus aureus ATCC 700699; type: toxicity; conditions: read-out: Selectivity Index; summary of the method: as §1
Acinetobacter baumannii [28] = assay: Antibacterial activity against Acinetobacter baumannii ATCC 19606 col10 after 18 hrs by broth microdilution method; type: functional; conditions: ATCC 19606 = CIP 70.34 = JCM 6841 col10, 18 h; summary of the method: as §2
Acinetobacter baumannii [29] = assay: Antibacterial activity against Acinetobacter baumannii isolate 07AC-336 after 18 hrs by broth microdilution method; type: functional; conditions: isolate 07AC-336, 18 h; summary of the method: as §2
Pseudomonas aeruginosa [30] = assay: Antibacterial activity against Pseudomonas aeruginosa isolate 912 after 18 hrs by broth microdilution method; type: functional; conditions: isolate 912, 18 h; summary of the method: as §2
[31] = Selectivity index, ratio of CC50 for human HepG2 cells in presence of 1% FBS to MIC for Pseudomonas aeruginosa ATCC 27853; type: toxicity; conditions: read-out: Selectivity Index; summary of the method: as §1
[32] = Selectivity index, ratio of CC50 for human HepG2 cells in presence of 1% FBS to MIC for Acinetobacter baumannii ATCC 17978 col10; type: toxicity; conditions: read-out: Selectivity Index

| SMILES | selectivity ratio [1] | selectivity ratio [2] | selectivity ratio [3] | selectivity ratio [4] | selectivity ratio [5] | selectivity ratio [6] | selectivity ratio [7] | MIC (Klebsiella pneumoniae [8]) [µM] | selectivity ratio [9] | selectivity ratio [10] | selectivity ratio [11] | selectivity ratio [12] | MIC (Acinetobacter baumannii [13]) [µM] | MIC (Escherichia coli) [µM] | MIC (Staphylococcus aureus [14]) [µM] | MIC (Staphylococcus aureus [15]) [µM] | MIC (Staphylococcus aureus [16]) [µM] | selectivity ratio [17] | selectivity ratio [18] | MIC (Pseudomonas aeruginosa [19]) [µM] | other results |
| --- | --- | --- | --- | --- | --- | --- | --- | --- | --- | --- | --- | --- | --- | --- | --- | --- | --- | --- | --- | --- | --- |
| Cc1ccc2c(c1)-c1ccccc1[I+]2 | 0.52 | 4.2 | > 0.52 | 0.52 | 4.2 | 1 | 4.2 | > 72 | 8.3 | 1 | 2.2 | > 0.52 | 9 | > 72 | 18 | 18 | 9 | 2.2 | 500 | 9 | selectivity ratio [20]: 0.52; selectivity ratio [21]: 66; selectivity ratio [22]: 2.2; selectivity ratio [23]: 0.52; MIC (Klebsiella pneumoniae [24]): > 72 µM; selectivity ratio [25]: > 0.52; MIC (Enterococcus faecium): 4.5 µM; MIC (Pseudomonas aeruginosa [26]): 9 µM; selectivity ratio [27]: 2.2; MIC (Acinetobacter baumannii [28]): 9 µM; MIC (Acinetobacter baumannii [29]): 18 µM; MIC (Pseudomonas aeruginosa [30]): 9 µM; selectivity ratio [31]: > 0.52; selectivity ratio [32]: 33 |
| Fc1ccc2c(c1)-c1ccccc1[I+]2 | 0.67 | 2.7 | 0.33 | 0.67 | 5.3 | 2.7 | 5.3 | 36 | 2.7 | 0.67 | 2.7 | 0.33 | 4.5 | 36 | 18 | 9.1 | 4.5 | 1.3 | 125 | 1.1 | selectivity ratio [20]: 0.67; selectivity ratio [21]: 41; selectivity ratio [22]: 0.67; selectivity ratio [23]: 0.67; MIC (Klebsiella pneumoniae [24]): 36 µM; selectivity ratio [25]: 0.33; MIC (Enterococcus faecium): 4.5 µM; MIC (Pseudomonas aeruginosa [26]): 2.2 µM; selectivity ratio [27]: 1.3; MIC (Acinetobacter baumannii [28]): 2.2 µM; MIC (Acinetobacter baumannii [29]): 9.1 µM; MIC (Pseudomonas aeruginosa [30]): 2.2 µM; selectivity ratio [31]: 0.67; selectivity ratio [32]: 2 |
| N#Cc1ccc2c(c1)-c1ccccc1[I+]2 | 0.32 | 0.13 | > 0.32 | 0.32 | 2.5 | 2.5 | 5.1 | > 71 | 20 | 0.13 | 0.13 | > 0.32 | 18 | > 71 | 8.8 | 8.8 | 1.1 | 0.32 | 531 | 4.4 | selectivity ratio [20]: 0.32; selectivity ratio [21]: 78; selectivity ratio [22]: 2.5; selectivity ratio [23]: 0.32; MIC (Klebsiella pneumoniae [24]): > 71 µM; selectivity ratio [25]: > 0.32; MIC (Enterococcus faecium): 1.1 µM; MIC (Pseudomonas aeruginosa [26]): 8.8 µM; selectivity ratio [27]: 2.5; MIC (Acinetobacter baumannii [28]): 2.2 µM; MIC (Acinetobacter baumannii [29]): 71 µM; MIC (Pseudomonas aeruginosa [30]): 8.8 µM; selectivity ratio [31]: 0.32; selectivity ratio [32]: 10 |
| COc1ccc2c(c1)-c1ccccc1[I+]2 | > 0.29 | 0.58 | > 0.29 | > 0.29 | 2.3 | 0.29 | 1.2 | > 70 | 4.6 | 0.29 | 0.58 | > 0.29 | 35 | > 70 | 35 | 35 | 18 | 0.29 | 213 | 18 | selectivity ratio [20]: > 0.29; selectivity ratio [21]: 19; selectivity ratio [22]: 0.58; selectivity ratio [23]: 0.29; MIC (Klebsiella pneumoniae [24]): > 70 µM; selectivity ratio [25]: > 0.29; MIC (Enterococcus faecium): 4.4 µM; MIC (Pseudomonas aeruginosa [26]): 35 µM; selectivity ratio [27]: 0.58; MIC (Acinetobacter baumannii [28]): 8.7 µM; MIC (Acinetobacter baumannii [29]): 70 µM; MIC (Pseudomonas aeruginosa [30]): 8.7 µM; selectivity ratio [31]: > 0.29; selectivity ratio [32]: 4.6 |
| Cc1ccc2c(c1)[I+]c1ccccc1-2.O=S(=O)([O-])C(F)(F)F | 0.05 | 0.21 | 0.05 | 0.11 | 0.81 | 0.11 | 0.81 | 72 | 0.81 | > 0.05 | 0.41 | 0.05 | 18 | 72 | 9.1 | 9.05 | 4.5 | 0.21 | 15.8 | 4.5 | selectivity ratio [20]: 0.05; selectivity ratio [21]: 6.4; selectivity ratio [22]: 0.41; selectivity ratio [23]: 0.11; MIC (Klebsiella pneumoniae [24]): 72 µM; selectivity ratio [25]: 0.05; MIC (Enterococcus faecium): 4.5 µM; MIC (Pseudomonas aeruginosa [26]): 4.5 µM; selectivity ratio [27]: 0.398; MIC (Acinetobacter baumannii [28]): 4.5 µM; MIC (Acinetobacter baumannii [29]): 18 µM; MIC (Pseudomonas aeruginosa [30]): 4.5 µM; selectivity ratio [31]: 0.05; selectivity ratio [32]: 3.2 |
| Clc1ccc2c(c1)-c1ccccc1[I+]2 | 0.93 | 3.7 | 0.47 | 0.93 | 3.7 | 3.7 | 7.5 | 35 | 1.9 | 1.9 | 3.7 | 0.93 | 4.3 | 17 | 4.3 | 4.3 | 2.2 | 1.9 | 194 | 4.3 | selectivity ratio [20]: 0.93; selectivity ratio [21]: 30; selectivity ratio [22]: 3.7; selectivity ratio [23]: 0.47; MIC (Klebsiella pneumoniae [24]): 35 µM; selectivity ratio [25]: 0.47; MIC (Enterococcus faecium): 8.7 µM; MIC (Pseudomonas aeruginosa [26]): 2.2 µM; selectivity ratio [27]: 3.7; MIC (Acinetobacter baumannii [28]): 2.2 µM; MIC (Acinetobacter baumannii [29]): 8.7 µM; MIC (Pseudomonas aeruginosa [30]): 4.3 µM; selectivity ratio [31]: 1.9; selectivity ratio [32]: 30 |
